# Laboratory results taken from ChEMBL document CHEMBL3228032, “Aryloxyalkyloxy- and aralkyloxy-4-hydroxy-3-nitrocoumarins which inhibit histamine release in the rat and also antagonize the effects of a slow reacting substance of anaphylaxis” (J Med Chem, 1979).
# Columns and labels:
# Ileum = assay: Antagonism of slow reacting substance of anaphylaxis-induced effect in guinea pig ileum; type: functional, tissue-based; settings: Cavia porcellus
# Summary of the method: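 SRS-A standard: heated supernatant of pooled rat peritoneal fluid taken 5 min after antigen challenge in passive peritoneal anaphylaxis. Assayed on isolated terminal guinea pig ileum in 4 mL Tyrode's with atropine 5 × 10⁻⁷ M and mepyramine maleate 10⁻⁶ M. Antagonist in water added 30 s before a submaximal SRS-A dose. At least three concentrations, more than one ileum. Bath concentration for 50% inhibition taken from log concentration-inhibition curve, by eye or best-fit line with 95% confidence limits.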
# Rattus norvegicus = assay: Antiallergic activity against ip dosed passive peritoneal anaphylaxis rat model assessed as inhibition of histamine release in peritoneal fluid administered 30s prior to ovalbumin challenge measured per rat after 5 mins; type: functional
# Summary of the method: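 Rat anti-ovalbumin antiserum raised with Bordetella pertussis vaccine adjuvant; rats given 2 mL of 1:5 antiserum ip. 2 h later, Pontamine Sky Blue iv, then compound in 1 mL saline ip (saline controls), groups of 5–7, randomized. Challenge 30 s later ip with 5 mL Tyrode containing heparin 50 μg/mL and ovalbumin 0.4 mg/mL. Peritoneal fluid collected at 5 min for histamine. Dose reducing histamine to 50% of controls from log dose-response line, 95% confidence limits.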
IC50 (Ileum) [nM],Structure (SMILES),ED50 (Rattus norvegicus)
> 20000,O=C(O)c1ccc(OCCCOc2ccc3c(O)c([N+](=O)[O-])c(=O)oc3c2)cc1,–
18000,O=c1oc2cccc(OCCCOc3ccccc3)c2c(O)c1[N+](=O)[O-],–
> 10000,O=c1oc2cccc(OCCCCOc3ccccc3)c2c(O)c1[N+](=O)[O-],–
17000,O=c1oc2ccc(OCCOc3ccccc3)cc2c(O)c1[N+](=O)[O-],–
2300,O=c1oc2ccc(OCCCOc3ccccc3)cc2c(O)c1[N+](=O)[O-],–
2000,O=c1oc2ccc(OCCCCCOc3ccccc3)cc2c(O)c1[N+](=O)[O-],–
780,O=c1oc2ccc(OCCCCCCOc3ccccc3)cc2c(O)c1[N+](=O)[O-],–
> 10000,O=c1oc2cc(OCCOc3ccccc3)ccc2c(O)c1[N+](=O)[O-],–
1600,O=c1oc2cc(OCCCOc3ccccc3)ccc2c(O)c1[N+](=O)[O-],2.1 nM
3600,O=c1oc2cc(OCCCCOc3ccccc3)ccc2c(O)c1[N+](=O)[O-],–
8400,O=c1oc2cc(OCCCCCOc3ccccc3)ccc2c(O)c1[N+](=O)[O-],–
> 20000,O=c1oc2cc(OCCCCCCOc3ccccc3)ccc2c(O)c1[N+](=O)[O-],–
> 20000,O=c1oc2c(OCCCOc3ccccc3)cccc2c(O)c1[N+](=O)[O-],–
> 20000,O=c1oc2cccc(OCCCc3ccccc3)c2c(O)c1[N+](=O)[O-],–
22000,O=c1oc2ccc(OCc3ccccc3)cc2c(O)c1[N+](=O)[O-],–
18000,O=c1oc2ccc(OCCc3ccccc3)cc2c(O)c1[N+](=O)[O-],–
5500,O=c1oc2ccc(OCCCc3ccccc3)cc2c(O)c1[N+](=O)[O-],–
1500,O=c1oc2cc(OCc3ccccc3)ccc2c(O)c1[N+](=O)[O-],–
4400,O=c1oc2cc(OCCc3ccccc3)ccc2c(O)c1[N+](=O)[O-],–

IC50 (Ileum) [nM],Structure (SMILES),ED50 (Rattus norvegicus)
7800,O=c1oc2cc(OCCCc3ccccc3)ccc2c(O)c1[N+](=O)[O-],–
4500,O=c1oc2cc(OCCCCc3ccccc3)ccc2c(O)c1[N+](=O)[O-],–
3800,O=c1oc2cc(OCCCCc3ccc(Cl)cc3)ccc2c(O)c1[N+](=O)[O-],–
2500,Cc1ccc(CCCCOc2ccc3c(O)c([N+](=O)[O-])c(=O)oc3c2)cc1,–
5200,Cc1cc(OCCCOc2ccccc2)cc2oc(=O)c([N+](=O)[O-])c(O)c12,–
> 10000,CCc1cc2c(O)c([N+](=O)[O-])c(=O)oc2cc1OCCCOc1ccccc1,–
540,CCCc1c(OCCCOc2ccccc2)ccc2c(O)c([N+](=O)[O-])c(=O)oc12,–
1000,O=c1oc2cc(OCCCOc3ccc(F)cc3)ccc2c(O)c1[N+](=O)[O-],–
4000,O=c1oc2cc(OCCCOc3ccc(Cl)cc3)ccc2c(O)c1[N+](=O)[O-],–
> 4000,COc1ccc(OCCCOc2ccc3c(O)c([N+](=O)[O-])c(=O)oc3c2)cc1,–
6100,CC(=O)c1ccc(OCCCOc2ccc3c(O)c([N+](=O)[O-])c(=O)oc3c2)cc1,–
> 10000,COC(=O)c1ccc(OCCCOc2ccc3c(O)c([N+](=O)[O-])c(=O)oc3c2)cc1,–
> 10000,N#Cc1ccc(OCCCOc2ccc3c(O)c([N+](=O)[O-])c(=O)oc3c2)cc1,–
> 20000,O=c1oc2cc(OCCCOc3ccc(-c4ccccc4)cc3)ccc2c(O)c1[N+](=O)[O-],–
4500,Cc1ccc(OCCCOc2ccc3c(O)c([N+](=O)[O-])c(=O)oc3c2)cc1,–
4400,Cc1cccc(OCCCOc2ccc3c(O)c([N+](=O)[O-])c(=O)oc3c2)c1,–
590,Cc1ccccc1OCCCOc1ccc2c(O)c([N+](=O)[O-])c(=O)oc2c1,–
> 2000,O=c1oc2cc(OCCCOc3ccc4c(c3)CCCC4)ccc2c(O)c1[N+](=O)[O-],–
2800,CC(=O)c1ccc(OCCCOc2ccc3c(O)c([N+](=O)[O-])c(=O)oc3c2)cc1O,–

IC50 (Ileum) [nM],Structure (SMILES),ED50 (Rattus norvegicus)
100,CCCc1c(OCCCOc2ccc3c(O)c([N+](=O)[O-])c(=O)oc3c2)ccc(C(C)=O)c1O,4.8 nM
12000,O=c1oc2cc(OCC(O)COc3ccccc3)ccc2c(O)c1[N+](=O)[O-] (stereo unspecified),–
> 10000,O=C(O)c1ccc(OCC(O)COc2ccc3c(O)c([N+](=O)[O-])c(=O)oc3c2)cc1 (stereo unspecified),–
2700,CCc1ccccc1OCC(O)COc1ccc2c(O)c([N+](=O)[O-])c(=O)oc2c1 (stereo unspecified),–
110,CCCc1ccccc1OCC(O)COc1ccc2c(O)c([N+](=O)[O-])c(=O)oc2c1 (stereo unspecified),1.1 nM
140,CCCc1cc(F)ccc1OCC(O)COc1ccc2c(O)c([N+](=O)[O-])c(=O)oc2c1 (stereo unspecified),1.7 nM
160,CC(C)c1ccccc1OCC(O)COc1ccc2c(O)c([N+](=O)[O-])c(=O)oc2c1 (stereo unspecified),–
700,CCCc1cc(C(C)=O)ccc1OCC(O)COc1ccc2c(O)c([N+](=O)[O-])c(=O)oc2c1 (stereo unspecified),–
> 20000,CC(=O)c1ccc(OCC(O)COc2ccc3c(O)c([N+](=O)[O-])c(=O)oc3c2)cc1O (stereo unspecified),–
500,CC(=O)c1ccc(OCC(O)COc2ccc3c(O)c([N+](=O)[O-])c(=O)oc3c2)c(C)c1O (stereo unspecified),–
80,CCCc1c(OCC(O)COc2ccc3c(O)c([N+](=O)[O-])c(=O)oc3c2)ccc(C(C)=O)c1O (stereo unspecified),6.5 ×10⁻¹⁰ M
150,CCCc1c(OCC(O)COc2ccc3c(O)c([N+](=O)[O-])c(=O)oc3c2)ccc(C(=O)CC)c1O (stereo unspecified),–
3500,CCc1cc(C(C)=O)c(O)cc1OCC(O)COc1ccc2c(O)c([N+](=O)[O-])c(=O)oc2c1 (stereo unspecified),–
25,CCCc1c(OCC(O)COc2ccc3c(O)c([N+](=O)[O-])c(=O)oc3c2C)ccc(C(C)=O)c1O (stereo unspecified),2.4 nM
50,CCCc1c(OCC(O)COc2ccc3c(O)c([N+](=O)[O-])c(=O)oc3c2CC)ccc(C(C)=O)c1O (stereo unspecified),–
200,CCCc1c(OCC(O)COc2ccc3c(O)c([N+](=O)[O-])c(=O)oc3c2CCC)ccc(C(C)=O)c1O (stereo unspecified),6.2 ×10⁻¹⁰ M
–,O=C([O-])c1cc(=O)c2c(OCC(O)COc3cccc4oc(C(=O)[O-])cc(=O)c34)cccc2o1.[Na+].[Na+] [CROMOLYN SODIUM],5.2 nM
170,CCCc1c(OCC(O)COc2ccc3c(=O)cc(C(=O)O)oc3c2CCC)ccc(C(C)=O)c1O (stereo unspecified) [FPL-55712],3.2 ×10⁻⁸ M

Structure (SMILES),IC50 (Ileum) [nM],ED50 (Rattus norvegicus)
Cc1ccc(OCCCOc2ccc3c(O)c([N+](=O)[O-])c(=O)oc3c2)c([N+](=O)[O-])c1,> 10000,–
CCCc1c(O)c(C(C)=O)cc([N+](=O)[O-])c1OCC(O)COc1ccc2c(O)c([N+](=O)[O-])c(=O)oc2c1C (stereo unspecified),1600,–
